Reference: ChEMBL document CHEMBL4257505, “New tetrahydroisoquinoline-based P-glycoprotein modulators: decoration of the biphenyl core gives selective ligands” (Medchemcomm, 2018)
The source made the active and inactive calls.

Experiments:
[1] = Efflux ratio of apparent permeability from basolateral to apical over apical to basolateral side in human Caco2 cells at 100 uM after 120 mins; type: ADME, cell-based; conditions: Caco-2
How it was run: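 Bidirectional permeability across Caco-2 monolayers. Papp expressed as the basolateral-to-apical over apical-to-basolateral (BA/AB) ratio. Values from two independent experiments. A ratio >2 is read as substrate behaviour, <2 as inhibitor.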

[2] = target: T1, ATP-dependent translocase ABCB1 (Homo sapiens, UniProt P08183); assay: Inhibition of MDR1 (unknown origin) expressed in MDCK cells assessed as reduction in ATP consumption after 2 hrs by ATPlite assay; type: cell-based
T1 sequence (P08183 whole entry): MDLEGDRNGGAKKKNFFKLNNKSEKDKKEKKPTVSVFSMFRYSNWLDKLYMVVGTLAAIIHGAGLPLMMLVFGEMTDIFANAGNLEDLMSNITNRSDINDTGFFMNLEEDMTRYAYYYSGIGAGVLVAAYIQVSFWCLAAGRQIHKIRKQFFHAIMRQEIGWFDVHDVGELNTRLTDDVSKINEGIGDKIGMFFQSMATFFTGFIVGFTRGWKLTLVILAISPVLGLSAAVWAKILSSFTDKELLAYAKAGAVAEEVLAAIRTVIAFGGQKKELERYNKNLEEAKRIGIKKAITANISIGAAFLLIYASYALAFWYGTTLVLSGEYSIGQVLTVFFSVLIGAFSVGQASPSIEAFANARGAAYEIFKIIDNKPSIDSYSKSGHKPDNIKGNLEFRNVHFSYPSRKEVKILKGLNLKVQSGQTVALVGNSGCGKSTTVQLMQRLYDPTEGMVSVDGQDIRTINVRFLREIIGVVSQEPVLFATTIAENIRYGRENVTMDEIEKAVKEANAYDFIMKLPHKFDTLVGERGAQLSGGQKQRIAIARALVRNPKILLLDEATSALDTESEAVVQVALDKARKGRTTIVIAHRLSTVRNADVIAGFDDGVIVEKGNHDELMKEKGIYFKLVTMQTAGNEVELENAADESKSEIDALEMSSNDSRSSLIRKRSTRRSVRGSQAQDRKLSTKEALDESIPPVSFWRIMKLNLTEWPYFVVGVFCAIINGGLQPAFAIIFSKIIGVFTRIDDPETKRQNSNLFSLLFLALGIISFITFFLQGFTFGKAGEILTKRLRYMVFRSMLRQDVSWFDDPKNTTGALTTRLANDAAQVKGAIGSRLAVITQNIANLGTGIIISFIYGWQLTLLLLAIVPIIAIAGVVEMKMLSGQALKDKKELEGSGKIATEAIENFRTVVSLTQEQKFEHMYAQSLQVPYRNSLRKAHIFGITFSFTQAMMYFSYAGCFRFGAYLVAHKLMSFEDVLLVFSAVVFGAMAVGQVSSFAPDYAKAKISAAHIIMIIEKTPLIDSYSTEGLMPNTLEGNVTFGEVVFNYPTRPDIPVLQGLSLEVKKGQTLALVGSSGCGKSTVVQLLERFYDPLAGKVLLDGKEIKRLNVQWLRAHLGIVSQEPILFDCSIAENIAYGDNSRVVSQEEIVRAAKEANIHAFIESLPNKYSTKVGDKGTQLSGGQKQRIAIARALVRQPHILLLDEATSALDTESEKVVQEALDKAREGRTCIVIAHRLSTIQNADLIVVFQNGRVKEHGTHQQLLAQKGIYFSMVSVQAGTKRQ
How it was run: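 ATP cell level depletion measured in MDCK-MDR1 cells. Means of three independent experiments, samples analysed in duplicate.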

[3] = target: T2, Broad substrate specificity ATP-binding cassette transporter ABCG2 (Homo sapiens, UniProt Q9UNQ0); assay: Inhibition of BCRP (unknown origin) expressed in MDCK cells assessed as reduction in Hoechst 33342 efflux at 100 uM preincubated for 30 mins followed by Hoechst 3334 addition measured after 30 mins by fluorescence assay; type: cell-based; conditions: 0.5 h
T2 sequence (Q9UNQ0 whole entry): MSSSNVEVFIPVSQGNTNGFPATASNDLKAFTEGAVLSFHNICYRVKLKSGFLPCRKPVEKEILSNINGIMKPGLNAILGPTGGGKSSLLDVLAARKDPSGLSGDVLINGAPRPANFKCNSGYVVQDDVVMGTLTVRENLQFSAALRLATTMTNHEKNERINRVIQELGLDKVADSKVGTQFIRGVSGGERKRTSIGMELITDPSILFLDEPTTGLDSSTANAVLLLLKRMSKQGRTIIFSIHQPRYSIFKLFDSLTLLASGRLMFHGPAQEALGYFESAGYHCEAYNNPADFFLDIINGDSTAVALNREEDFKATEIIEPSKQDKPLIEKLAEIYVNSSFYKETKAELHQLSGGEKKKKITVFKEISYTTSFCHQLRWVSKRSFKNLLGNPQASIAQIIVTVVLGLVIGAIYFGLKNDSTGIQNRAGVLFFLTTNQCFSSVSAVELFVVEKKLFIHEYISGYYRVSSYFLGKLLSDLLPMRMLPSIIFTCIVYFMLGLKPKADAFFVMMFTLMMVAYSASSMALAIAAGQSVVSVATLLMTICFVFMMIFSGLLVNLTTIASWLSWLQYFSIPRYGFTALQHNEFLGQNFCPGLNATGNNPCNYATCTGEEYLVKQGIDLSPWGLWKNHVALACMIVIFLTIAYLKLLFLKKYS
How it was run: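 Interference with BCRP-mediated transport of the fluorescent substrate Hoechst 33342. Not active defined at 100 μM. Means of three independent experiments, duplicate samples.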

[4] = target: T3, Multidrug resistance-associated protein 1 (Homo sapiens, UniProt P33527); assay: Inhibition of MRP1 (unknown origin) expressed in MDCK cells assessed as reduction in calcein-AM efflux at 100 uM preincubated for 30 mins followed by calcein-AM addition measured after 30 mins by fluorescence assay; type: cell-based; conditions: 0.5 h
T3 sequence (P33527 whole entry): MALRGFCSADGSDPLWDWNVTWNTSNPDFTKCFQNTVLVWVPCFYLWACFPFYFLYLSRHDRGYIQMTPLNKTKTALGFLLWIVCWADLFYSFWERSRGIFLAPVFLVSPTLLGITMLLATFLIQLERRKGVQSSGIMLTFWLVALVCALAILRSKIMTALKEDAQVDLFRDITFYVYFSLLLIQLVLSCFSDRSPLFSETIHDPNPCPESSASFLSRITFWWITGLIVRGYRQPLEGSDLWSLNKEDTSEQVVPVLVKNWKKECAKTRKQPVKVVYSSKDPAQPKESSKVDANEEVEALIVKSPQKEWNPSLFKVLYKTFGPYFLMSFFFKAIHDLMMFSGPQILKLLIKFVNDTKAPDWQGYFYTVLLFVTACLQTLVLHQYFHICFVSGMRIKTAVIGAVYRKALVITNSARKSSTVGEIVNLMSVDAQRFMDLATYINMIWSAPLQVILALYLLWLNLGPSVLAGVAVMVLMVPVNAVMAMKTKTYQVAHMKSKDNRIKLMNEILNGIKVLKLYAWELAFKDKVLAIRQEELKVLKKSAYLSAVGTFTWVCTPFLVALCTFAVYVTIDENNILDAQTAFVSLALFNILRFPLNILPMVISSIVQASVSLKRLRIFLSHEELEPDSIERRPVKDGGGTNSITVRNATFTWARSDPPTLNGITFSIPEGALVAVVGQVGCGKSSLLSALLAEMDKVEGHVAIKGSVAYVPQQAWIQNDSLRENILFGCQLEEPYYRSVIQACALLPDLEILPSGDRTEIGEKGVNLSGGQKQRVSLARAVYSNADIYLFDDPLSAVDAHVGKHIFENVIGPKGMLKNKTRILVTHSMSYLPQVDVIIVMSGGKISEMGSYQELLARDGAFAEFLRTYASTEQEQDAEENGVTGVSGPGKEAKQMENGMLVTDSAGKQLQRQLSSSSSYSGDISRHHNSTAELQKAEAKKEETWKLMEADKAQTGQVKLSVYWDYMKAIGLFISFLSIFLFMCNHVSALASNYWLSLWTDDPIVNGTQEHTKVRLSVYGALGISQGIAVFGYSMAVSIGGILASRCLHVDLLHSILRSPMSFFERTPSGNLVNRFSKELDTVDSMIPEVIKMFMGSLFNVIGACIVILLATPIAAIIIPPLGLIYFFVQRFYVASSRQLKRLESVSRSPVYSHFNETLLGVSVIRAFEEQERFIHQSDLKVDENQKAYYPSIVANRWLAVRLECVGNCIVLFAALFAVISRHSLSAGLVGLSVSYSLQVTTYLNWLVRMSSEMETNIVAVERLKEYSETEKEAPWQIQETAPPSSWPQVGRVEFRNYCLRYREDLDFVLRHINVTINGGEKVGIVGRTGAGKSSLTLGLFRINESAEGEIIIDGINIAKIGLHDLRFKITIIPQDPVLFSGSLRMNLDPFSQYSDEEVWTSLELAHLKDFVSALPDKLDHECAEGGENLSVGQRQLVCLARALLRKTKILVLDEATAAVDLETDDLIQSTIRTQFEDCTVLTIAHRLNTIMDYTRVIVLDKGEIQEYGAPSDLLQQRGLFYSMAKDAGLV
How it was run: (§1)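 Interference with MRP1-mediated transport of pro-fluorescent calcein-AM, reported as EC50. Not active defined at 100 μM. Means of three independent experiments, duplicate samples.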

[5] = target: T1, ATP-dependent translocase ABCB1; assay: Inhibition of MDR1 (unknown origin) expressed in MDCK cells assessed as reduction in calcein-AM efflux preincubated for 30 mins followed by calcein-AM addition measured after 30 mins by fluorescence assay; type: cell-based
How it was run: (§2)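 Competition with P-gp-mediated efflux of the pro-fluorescent substrate calcein-AM in MDCK-MDR1 cells, reported as EC50. Means of three independent experiments, samples in duplicate.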

MDCK [6] = assay: Downregulation of MDR1 protein expression in MDCK-MDR1 cells at 10 uM after 48 hrs by immunoblot analysis; type: functional, cell-based; conditions: Canis lupus familiaris
How it was run: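 Immunoblot of P-gp in MDCK-MDR1 cells treated at 10 μM for 48 h, with untreated cells as control. Protein extracted after incubation, actin used as loading control. Blot representative of 3 experiments.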

[7] = target: T3, Multidrug resistance-associated protein 1; assay: Inhibition of MRP1 (unknown origin) expressed in MDCK cells assessed as reduction in calcein-AM efflux preincubated for 30 mins followed by calcein-AM addition measured after 30 mins by fluorescence assay; type: cell-based; how it was run: as §1
MDCK [8] = assay: Cytotoxicity against MDCK cells over-expressing MDR1 at 0.1 to 25 uM after 48 to 72 hrs by MTT assay; type: ADME, cell-based, Canis lupus familiaris; conditions: dog
[9] = target: T1, ATP-dependent translocase ABCB1; assay: Inhibition of MDR1 (unknown origin) expressed in MDCK cells assessed as increase in doxorubicin-induced cytotoxicity at 10 uM after 48 hrs by MTT assay relative to control; type: cell-based; parameters: scale not given: the % may be the effect or the level left
How it was run: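 MDCK-MDR1 cells treated for 48 h with compound at 10 μM, alone or together with doxorubicin at 10 μM. Antiproliferative effect compared with doxorubicin 10 μM alone.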

[10] = Inhibition of P-gp (unknown origin); parameters: species or system Homo sapiens; how it was run: as §2

COc1cc2c(cc1OC)CN(Cc1ccc(-c3ccc(O)c(F)c3)cc1)CC2
efflux ratio at 2 h, 100 µM [1]: 4.9 | inhibition (INH) [2]: Active | inhibition (INH) [3]: Not Active | inhibition (INH) [4]: Not Active | EC50 [5]: 2.8 µM

COc1cc2c(cc1OC)CN(Cc1ccc(-c3ccc(O)cc3[N+](=O)[O-])cc1)CC2
efflux ratio at 2 h, 100 µM [1]: 11.2 | inhibition (INH) [2]: Active | inhibition (INH) [3]: Not Active | inhibition (INH) [4]: Not Active | EC50 [5]: 2.54 µM

COc1cc2c(cc1OC)CN(Cc1ccc(-c3ccc(O)cc3OC)cc1)CC2
Activity (MDCK [6]): inactive | EC50 [7]: 62 µM | efflux ratio at 2 h, 100 µM [1]: 3.5 | Activity (MDCK [8]): Non-Toxic | inhibition (INH) [2]: Active | inhibition (INH) [3]: Not Active | Activity [9]: 60% | EC50 [5]: 1.86 µM

COc1cc(-c2ccc(CN3CCc4cc(OC)c(OC)cc4C3)cc2)ccc1O
efflux ratio at 2 h, 100 µM [1]: 3.9 | inhibition (INH) [2]: Active | inhibition (INH) [3]: Not Active | inhibition (INH) [4]: Not Active | EC50 [5]: 2 µM

COc1cc2c(cc1OC)CN(Cc1ccc(-c3ccc(O)cc3)cc1F)CC2
efflux ratio at 2 h, 100 µM [1]: 4.1 | inhibition (INH) [2]: Active | inhibition (INH) [3]: Not Active | inhibition (INH) [4]: Not Active | EC50 [5]: 4.73 µM

COc1cc2c(cc1OC)CN(Cc1ccc(-c3ccc(O)c([N+](=O)[O-])c3)cc1)CC2
EC50 [7]: 28.9 µM | efflux ratio at 2 h, 100 µM [1]: 6.3 | inhibition (INH) [2]: Active | inhibition (INH) [3]: Not Active | EC50 [5]: 12.7 µM

COc1cc2c(cc1OC)CN(Cc1ccc(-c3ccc(O)c(N)c3)cc1)CC2
efflux ratio at 2 h, 100 µM [1]: 7.5 | inhibition (INH) [2]: Active | inhibition (INH) [3]: Not Active | inhibition (INH) [4]: Not Active | EC50 [5]: 6.9 µM

COc1cc2c(cc1OC)CN(Cc1ccc(-c3ccc(O)cc3N)cc1)CC2
efflux ratio at 2 h, 100 µM [1]: 4.5 | inhibition (INH) [2]: Active | inhibition (INH) [3]: Not Active | inhibition (INH) [4]: Not Active | EC50 [5]: 5.4 µM

COc1cc2c(cc1OC)CN(Cc1ccc(-c3ccc(O)cc3)c(OC)c1)CC2
Activity (MDCK [6]): inactive | EC50 [7]: 38 µM | efflux ratio at 2 h, 100 µM [1]: 4.4 | Activity (MDCK [8]): Non-Toxic | inhibition (INH) [2]: Active | inhibition (INH) [3]: Not Active | Activity [9]: 15% | EC50 [5]: 1.51 µM

COc1cc2c(cc1OC)CN(Cc1ccc(-c3ccc(O)cc3)cc1)CC2
Activity (MDCK [6]): inactive | EC50 [10]: 0.69 µM | inhibition (INH) [2]: Active | Activity [9]: 20%

COc1cc2c(cc1OC)CN(Cc1ccc(-c3ccc(O)cc3)cc1[N+](=O)[O-])CC2
efflux ratio at 2 h, 100 µM [1]: 5.8 | inhibition (INH) [2]: Active | inhibition (INH) [3]: Not Active | inhibition (INH) [4]: Not Active | EC50 [5]: 8.4 µM

COc1cc2c(cc1OC)CN(Cc1ccc(-c3ccc(O)cc3)c(F)c1)CC2
efflux ratio at 2 h, 100 µM [1]: 3.7 | inhibition (INH) [2]: Active | inhibition (INH) [3]: Not Active | inhibition (INH) [4]: Not Active | EC50 [5]: 6.2 µM

COc1cc2c(cc1OC)CN(Cc1ccc(-c3ccc(O)cc3F)cc1)CC2
efflux ratio at 2 h, 100 µM [1]: 4.5 | inhibition (INH) [2]: Active | inhibition (INH) [3]: Not Active | inhibition (INH) [4]: Not Active | EC50 [5]: 2.17 µM

COc1cc2c(cc1OC)CN(Cc1ccc(-c3ccc(O)cc3)c([N+](=O)[O-])c1)CC2
efflux ratio at 2 h, 100 µM [1]: 2.9 | inhibition (INH) [2]: Active | inhibition (INH) [3]: Not Active | inhibition (INH) [4]: Not Active | EC50 [5]: 15.2 µM

COc1cc(-c2ccc(O)cc2)ccc1CN1CCc2cc(OC)c(OC)cc2C1
Activity (MDCK [6]): inactive | efflux ratio at 2 h, 100 µM [1]: 4.5 | Activity (MDCK [8]): Non-Toxic | inhibition (INH) [2]: Active | inhibition (INH) [3]: Not Active | Activity [9]: 15% | inhibition (INH) [4]: Not Active | EC50 [5]: 1.6 µM
